Assay results from ChEMBL document CHEMBL1127811, “Inhibitors of cholesterol biosynthesis. 2. Hypocholesterolemic and antioxidant activities of benzopyran and tetrahydronaphthalene analogues of the tocotrienols” (J Med Chem, 1994).
pIC50: −log10 of the molar value.

Key:
[1] = Compound oxidation potential using cyclic voltametry; assay type: ADME
HepG2 = assay: In vitro inhibition of cholesterol biosynthesis in Hep G2 cells; assay type: functional, Homo sapiens; parameters: concentration or dose not given beside the values
How it was run: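 HepG2 human hepatoma cells incubated 4 h with compound at 10 μM, DMSO vehicle controls. Mean % inhibition vs controls, SD ≤ ±10%, n ≥ 8.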

[2] = LDL oxidation assay as spectrophotometric determination of TBARS; assay type: functional
How it was run: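 LDL (0.5 mg/mL protein stock) in saline/20 mM HEPES with drug in ethanol, oxidised by CuSO4 (4 × 10⁻⁴ M stock), 37 °C, 5 h, in duplicate. Stopped with EDTA; TCA/TBA added, boiled 30 min, A535 read. Malonaldehyde equivalents from tetramethoxypropane standard curve. IC50 = concentration inhibiting 50% TBARS vs ethanol controls.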

Gallus gallus [3] = species: Gallus gallus; assay: Ratio of HDL/total cholesterol value; assay type: functional
How it was run: (§1)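 Six-week-old male chickens fed corn-soybean control diet with test compound at 50 ppm. Birds fasted 36 h, then refed 48 h before sacrifice. Serum total, LDL and HDL cholesterol and triglycerides measured (mg/100 mL), HDL/total ratio computed. Means ± SD, n = 6–12 per group, also as % of control. Significance p < 0.01 within each study.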

Gallus gallus [4] = species: Gallus gallus; assay: Hypocholesterolemic activity in 6-week old male mormocholesterolemic chickens using experiment 2; assay type: functional; how it was run: as §1
[5] = molecular target: T1, 3-hydroxy-3-methylglutaryl-coenzyme A reductase (Homo sapiens) (UniProt P04035); assay: In vitro suppression of HMG-CoA reductase (HMGR) in Hep G2 cells; assay type: cell-based; parameters: concentration or dose not given beside the values; conditions: HepG2, concentration not given here
T1 sequence (whole entry): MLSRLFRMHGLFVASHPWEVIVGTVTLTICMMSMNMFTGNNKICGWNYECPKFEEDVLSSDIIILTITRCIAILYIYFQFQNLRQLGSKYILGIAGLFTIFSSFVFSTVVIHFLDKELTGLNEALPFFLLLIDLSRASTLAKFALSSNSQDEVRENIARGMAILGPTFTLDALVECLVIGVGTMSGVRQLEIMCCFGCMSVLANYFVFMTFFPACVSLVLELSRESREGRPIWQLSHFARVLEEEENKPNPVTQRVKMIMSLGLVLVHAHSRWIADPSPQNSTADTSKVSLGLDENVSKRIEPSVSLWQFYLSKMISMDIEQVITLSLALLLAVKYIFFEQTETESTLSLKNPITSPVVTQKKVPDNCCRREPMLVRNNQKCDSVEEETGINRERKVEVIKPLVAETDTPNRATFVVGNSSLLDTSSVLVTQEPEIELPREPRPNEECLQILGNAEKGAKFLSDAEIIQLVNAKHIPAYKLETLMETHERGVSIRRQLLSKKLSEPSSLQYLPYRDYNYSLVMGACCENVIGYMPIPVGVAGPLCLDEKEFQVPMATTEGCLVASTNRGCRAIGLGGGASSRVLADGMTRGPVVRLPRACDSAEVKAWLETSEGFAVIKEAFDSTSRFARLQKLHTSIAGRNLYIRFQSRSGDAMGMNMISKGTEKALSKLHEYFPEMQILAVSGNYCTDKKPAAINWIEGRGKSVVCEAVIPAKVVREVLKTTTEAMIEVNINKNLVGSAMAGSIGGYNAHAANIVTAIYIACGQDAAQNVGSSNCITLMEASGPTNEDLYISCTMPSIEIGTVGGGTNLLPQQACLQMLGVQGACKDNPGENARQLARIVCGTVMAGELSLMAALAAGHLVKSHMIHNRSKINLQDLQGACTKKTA
How it was run: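 HepG2 cells treated 4 h with compound at 10 μM, DMSO vehicle controls. HMG-CoA reductase activity assayed in microsomal fraction isolated at end of incubation. Mean % suppression vs controls, SD ≤ ±10%, n ≥ 8.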

Row | SMILES | Potential [1] | Inhibition (HepG2) [%] | also measured
1 | CC(C)=CCC/C(C)=C/CC/C(C)=C/CCc1oc2c(C)c(C)c(O)cc2c(=O)c1O | 1.2 | 61 | –
2 | CC(C)=CCC/C(C)=C/CC/C(C)=C/CCC1(C)CCc2cc(O)ccc2O1 (stereo not given) | 1.05 | 62 | pIC50 [2]: 6.22; Ratio (Gallus gallus [3]): 0.61; Triglycerides (Gallus gallus [4]): 80 mg 100ml-1; inhibition [5]: 53%
3 | CCCCCCCCCCCCCC1(C)CCc2cc(O)c(C)c(C)c2O1 (stereo not given) | – | 16 | –
4 | CC(C)=CCC/C(C)=C/CC/C(C)=C/CCC1(C)CC(O)c2cc(O)c(C)c(C)c2O1 (stereo not given) | 0.96 | 56 | –
5 | CC(C)=CCC/C(C)=C/CC/C(C)=C/CCC1(C)CCc2c(cc(C)c(O)c2C)O1 (stereo not given) | 1.06 | 42 | pIC50 [2]: < 5.00; inhibition [5]: 40%
6 | CC(C)=CCC/C(C)=C/CC/C(C)=C/CCC1(C)CCc2c(O)cccc2O1 (stereo not given) | 1.27 | 62 | –
7 | CC(C)=CCC/C(C)=C/CC/C(C)=C/CC/C(C)=C/CCC1(C)CCc2cc(O)c(C)c(C)c2O1 (stereo not given) | – | 0 | –
8 | CC(C)=CCC/C(C)=C/CCC#CCCC1(C)CCc2cc(O)c(C)c(C)c2O1 (stereo not given) | – | 81 | inhibition [5]: 46%
9 | CC(C)=CCC/C(C)=C/CC/C(C)=C/CCC1(C)CCc2cc(O)c(C(C)(C)C)cc2O1 (stereo not given) | – | 38 | pIC50 [2]: 5.00
10 | CC(C)=CCC/C(C)=C/CC/C(C)=C/CCC1(C)CCc2ccc(O)c(O)c2O1 (stereo not given) | 1.26 | 27 | –
11 | CC(C)=CCC/C(C)=C/CC/C(C)=C/CCC1(C)CCc2cc(O)c(F)cc2O1 (stereo not given) | 1.21 | 60 | pIC50 [2]: 5.52; inhibition [5]: 33%
12 | CC(C)=CCC/C(C)=C/CC/C(C)=C/CCC1(C)C=Cc2cc(O)c(C)c(C)c2O1 (stereo not given) | 0.92 | 69 | –
13 | CC(C)=CCC/C(C)=C/CC/C(C)=C/CCC1(C)CCc2cccc(O)c2O1 (stereo not given) | 1.24 | 46 | –
14 | C/C(=C\CCC1(C)CCc2cc(O)c(F)cc2O1)CO (stereo not given) | – | 15 | pIC50 [2]: < 5.00
15 | CC(C)=CCC/C(C)=C/CC/C(C)=C/CCc1cc(=O)c2cc(O)c(C)c(C)c2o1 | – | 71 | –
16 | CC(C)=CCC/C(C)=C/CC/C=C\CCC1(C)CCc2cc(O)c(C)c(C)c2O1 (stereo not given) | – | 81 | inhibition [5]: 45%
17 | CCCCCCCC/C=C/CCCCCCCC1(C)CCc2cc(O)c(C)c(C)c2O1 (stereo not given) | – | 10 | –
18 | CC(C)=CCC/C(C)=C/CC/C(C)=C/CCC1Oc2c(cc(O)c(C)c2C)C(=O)/C1=N\O (stereo not given) | – | 84 | –
19 | CC(C)=CCC/C(C)=C/CC/C(C)=C/CCC1(C)CCc2cc(C)c(C)cc2O1 (stereo not given) | – | 33 | –
20 | CC(C)=CCC/C(C)=C/CC/C=C/CCC1(C)CCc2cc(O)c(C)c(C)c2O1 (stereo not given) | – | 68 | –
21 | COc1cc2c(c(C)c1C)OC(C)(CC/C=C(\C)CC/C=C(\C)CCC=C(C)C)CC2 (stereo not given) | – | 0 | –
22 | CCCCC/C=C\C/C=C\C/C=C\CCCCC1(C)CCc2cc(O)c(C)c(C)c2O1 (stereo not given) | – | 22 | –
23 | CC(C)=CCC/C(C)=C/CC/C(C)=C/CCC1(C)CCc2ccc(O)cc2O1 (stereo not given) | 1.44 | 58 | pIC50 [2]: < 5.00
24 | CCCCC/C=C\C/C=C\CCCCCCCC1(C)CCc2cc(O)c(C)c(C)c2O1 (stereo not given) | – | 18 | –
25 | CC(C)=CCC/C(C)=C/CC/C(C)=C/CCC1(C)CCc2c(C)c(O)cc(C)c2O1 (stereo not given) | 1.05 | 43 | pIC50 [2]: 5.15; inhibition [5]: 21%
26 | CCCCC/C=C/C/C=C/CCCCCCCC1(C)CCc2cc(O)c(C)c(C)c2O1 (stereo not given) | – | 17 | –
27 | CC(C)=CCC/C(C)=C/CCC1(C)CCc2c(O)cc(N3CCCC3)cc2O1 (stereo not given) | – | 54 | pIC50 [2]: 5.40
28 | CC(C)=CCC/C(C)=C/CC/C(C)=C/CCC1(C)CCc2cc(F)ccc2O1 (stereo not given) | – | 35 | –
